# Autophagy mod = modulators of autophagy; 190,000 compounds, 0.98% hits; MEF GFP-LC3 puncta imaging; test concentration mostly 10 µM; AID 463193; calls only at 10 µM (by protocol);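 active = percentage of spot-positive cells more than 3 SD above its plate mean, without a fluorescence outlier flag or 80% toxicity; inconclusive = no clear call, values can overlap the other calls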;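 also: spot-positive cell cutoff set from DMSO-treated cells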
# HKDC1 inhibitor = HKDC1 (human) hexokinase inhibition | inhibition, % at 20 µM | recombinant HKDC1, G6PDH/diaphorase resazurin coupled fluorescence | 340,000 compounds, 0.16% hits | Q2TB90;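 active = inhibition above about 35% when tested at 20 µM, limit read from the data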;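 also: plate controls were DMSO wells with enzyme for no effect and DMSO wells lacking enzyme for full effect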
#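 Test system: recombinant HKDC1 (HK5) hexokinase enzyme, produced in-house; Amount: enzyme 5 µg/mL final; Buffer or medium: Tris pH 8.0 buffer with MgCl2, Tween-20, BSA, BME; Reagent: glucose and ATP substrates; Doses: 20 µM test compound, 1% DMSO; Incubation: 90 min reaction incubation at room temperature, dark; Detection: resorufin fluorescence at 613 nm.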
# PERK inhibitor = human PERK inhibition, primary cell-based screen; CHO PERK-DD fusion, SEAP luminescence translation reporter; inhibition, % at 5.6 µM; 220,000 compounds, 0.17% hits; AID 1416;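 active = inhibition above the mean inhibition of all tested compounds plus 3 SD, set separately per screening campaign, cut at about 2.9% in these data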;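 also: PERK kinase domain activated by AP20187 dimerizer at 100 nM; 0% = DMSO with dimerizer and 100% = rapamycin at 8.4 µM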
# Target sequence (Q9NZJ5 whole entry, looked up, the tested form may be a part): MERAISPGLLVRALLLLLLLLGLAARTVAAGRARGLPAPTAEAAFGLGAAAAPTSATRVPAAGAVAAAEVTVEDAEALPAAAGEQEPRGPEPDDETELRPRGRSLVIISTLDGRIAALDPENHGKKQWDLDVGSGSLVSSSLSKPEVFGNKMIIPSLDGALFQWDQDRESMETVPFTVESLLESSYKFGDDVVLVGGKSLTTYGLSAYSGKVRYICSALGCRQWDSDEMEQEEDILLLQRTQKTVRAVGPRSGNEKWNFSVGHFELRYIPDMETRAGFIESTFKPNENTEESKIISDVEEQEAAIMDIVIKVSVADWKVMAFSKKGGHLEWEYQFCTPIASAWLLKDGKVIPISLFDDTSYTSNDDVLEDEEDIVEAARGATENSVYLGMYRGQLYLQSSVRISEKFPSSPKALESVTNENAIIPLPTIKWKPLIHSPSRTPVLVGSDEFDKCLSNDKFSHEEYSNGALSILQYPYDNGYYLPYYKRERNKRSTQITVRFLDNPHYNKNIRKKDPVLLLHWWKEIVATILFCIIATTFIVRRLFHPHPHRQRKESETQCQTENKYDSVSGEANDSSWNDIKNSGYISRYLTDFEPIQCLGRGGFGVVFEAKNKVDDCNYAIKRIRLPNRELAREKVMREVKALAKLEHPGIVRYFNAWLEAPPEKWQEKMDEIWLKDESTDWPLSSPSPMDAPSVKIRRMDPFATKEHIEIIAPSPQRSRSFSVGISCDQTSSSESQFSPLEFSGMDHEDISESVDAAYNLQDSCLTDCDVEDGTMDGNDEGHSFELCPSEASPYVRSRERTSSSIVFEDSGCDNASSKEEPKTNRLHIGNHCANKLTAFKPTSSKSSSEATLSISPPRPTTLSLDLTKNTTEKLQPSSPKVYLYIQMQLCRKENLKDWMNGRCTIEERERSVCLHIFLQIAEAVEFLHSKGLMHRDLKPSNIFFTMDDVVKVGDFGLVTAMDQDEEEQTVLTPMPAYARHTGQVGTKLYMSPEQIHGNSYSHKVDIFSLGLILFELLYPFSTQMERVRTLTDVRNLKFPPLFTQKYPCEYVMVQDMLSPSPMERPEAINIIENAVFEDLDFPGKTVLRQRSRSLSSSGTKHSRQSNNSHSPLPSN
# Dynein transport = dynein cargo transport inhibition | 3617.4 mouse cells, GR-EGFP nuclear translocation imaging; test concentration mostly 20 µM; stimulated with dexamethasone, 1 µM; active compounds read low | z-score, hits read low | 220,000 compounds, 0.47% hits | AID 1381;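 active = plate z-score of nuclear minus cytoplasmic receptor signal below a set negative limit, without overly bright fluorescence or cell loss, cut at about -3.5 in these data, passing the limit was not always enough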;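 also: z-score of nuclear minus cytoplasmic ring GR-EGFP intensity difference per well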
#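 Also added – dexamethasone, 1.0 µM final · Buffer or medium – tet-free, stripped-serum medium · Schedule – induction 48 h, compound 1 h, agonist 30 min · Detection – formaldehyde fixation, Hoechst nuclear stain, 10x automated fluorescence imaging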
# TbHK1 inh = blocks Trypanosoma brucei hexokinase 1 activity; recombinant TbHK1, G6PDH-coupled NADH A340; inhibition, % at 10 µM; AID 1430; 220,000 compounds, 0.11% hits;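 active = inhibition of 50% or more in the single-dose primary screen; inactive = inhibition below 50%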
# HSV augment = HSV replication enhancement; HSV replication augmentation in cells, fold increase; maximum fold increase; 220,000 compounds, 0.005% hits; in the data active = maximum fold increase above about 1.5; inconclusive = no clear call, values can overlap the other calls; tested in PC3 cells
# Active calls of the source: *; i = inactive; ? = inconclusive; · = no result shown; + = active, no number. Most compounds without a hit are left out; they make up all but 1.2% or so of the library.
SMILES,Autophagy mod,HKDC1 inhibitor,PERK inhibitor,Dynein transport,TbHK1 inh,HSV augment
CCc1ccccc1OCC(=O)Nc1cc(S(=O)(=O)N(CC)CC)ccc1N1CCOCC1,·,7,·,·,·,·
COc1cccc(-c2nc(NCC3CCCO3)c3ccccc3n2)c1O (configuration not stated),+,-1,-1,0.32,-22,i
COC(=O)C1CCN(C(=O)COC(=O)CSc2ccc(C(N)=O)cc2[N+](=O)[O-])CC1,·,-3,·,·,·,·
CC(C)c1nc2sc3c(=O)n(N)cnc3c2c2c1COC(C)(C)C2,i,28,1,0.25,-6,i
Cc1ccc(NC(=O)NN2CCN(C)CC2)cc1C,·,1,·,·,·,·
C/C(=N\N1CCN(C)CC1)c1ccc(OC(F)F)cc1,+,-8,1,0.17,3,i
CN(C)C(=O)CCc1ccc2c3c([nH]c2c1)[C@]1(CCc2ccccc2)[C@@H](C(=O)N2CCCCC2)C[C@H](CC(=O)NC(C)(C)C)C(=O)N1CC3,·,2,·,·,·,·
Cc1csc(=O)n1CCC(=O)OCC(=O)NNC(=O)c1ccc(Cl)cc1,·,-3,·,·,·,·
Oc1ccc(Nc2nc3ccccc3nc2Nc2ccc(O)cc2)cc1,+,7,-1,-3.4,-15,i
Cc1ccc(OCc2cc(C(=O)N(C)Cc3cnn(-c4ccccc4C)c3)no2)cn1,·,3,·,·,·,·
COc1cccc2c3c(c(C)nc12)CCN3c1ccccc1,+,-14,-1,1.3,-8,i
Cc1c(N=C2C=C(Br)C(=O)C(Br)=C2)c(=O)n(-c2ccccc2)n1C,i,21,0,-0.042,2,i
Cn1cc(Cl)c(C(=O)NC(=S)Nc2sc3c(c2C#N)CCCCC3)n1,+,2,1,-0.061,26,i
N#Cc1c(NC(=O)c2ccccc2)sc2c1CCCCC2,i,-4,-1,-2.1,-5,i
Cc1ccc(CNC(=O)/C=C/c2ccccc2Cl)cc1,i,-5,3.0*,1.3,1,i
Cc1nc2ccccn2c1C(=O)/C=C/c1cccc([N+](=O)[O-])c1,+,8,-1,-2.5,-8,i
Cc1cc(N=Cc2c(O)n(-c3ccc4c(c3)OCO4)c(=O)c3ccccc23)ccn1,i,8,-1,0.16,-10,i
CCN(CC)c1ccc(/C=N/NC(=O)c2cccc(S(=O)(=O)Nc3ccccc3OC)c2)c(O)c1,+,-43,-1,0.8,8,i
CNCc1ccccc1Sc1cccc(O)c1,i,-1,1,-0.22,-1,i
Cc1c(-c2ccnc3cc(C(=O)O)nn23)cnn1C,+,-5,0,-0.086,-14,i
CSc1nc(O)c(/C=C2\C=Nc3ccccc32)[nH]1,i,-3,0,-0.43,-2,i
CCOc1cc(NC(=O)c2ccco2)c(OCC)cc1NC(=O)COc1ccccc1C,+,-2,1,-0.62,-16,i
CCOc1ccccc1NC(=O)CCSc1nc2n[nH]c(C)c2c(=N)n1-c1ccccc1Cl,+,-2,0,0.18,-8,i
Cc1ccc(S(=O)(=O)Nc2ccc(O)c(Sc3ncn[nH]3)c2)cc1,i,-5,0,-0.039,2,i
Cc1cc2nnc(SCC(=O)NCc3cccs3)n2c2ccccc12,+,22,-1,2,-3,i
SMILES,Autophagy mod,HKDC1 inhibitor,PERK inhibitor,Dynein transport,TbHK1 inh,HSV augment
COc1ccc(C(=O)NC2CCSc3ccccc32)cc1F (configuration not stated),·,-3,·,·,·,·
CN1C/C(=C/c2ccncc2)C(=O)/C(=C/c2ccncc2)C1,·,3,·,·,·,·
Cc1ccc(/C=C2/Sc3ccccc3N(CC(=O)NCC3CCCO3)C2=O)cc1 (configuration not stated),·,1,·,·,·,·
COc1ccccc1CCN=C(N)NS(=O)(=O)c1ccc(C)cc1,+,-6,-1,-0.23,8,i
O=[N+]([O-])c1ccc(Cl)cc1Sc1nc2ccccc2o1,+,-10,0,-1.2,-2,i
O=[N+]([O-])c1ccc2nc(Cl)nc(-c3ccccc3)c2c1,·,13,·,·,·,·
S=C(NC1CCCCCC1)NC1CCCC1,+,-8,-1,-0.82,-3,i
N#Cc1c(-c2ccccc2F)cc(C2CC2)nc1SCC(=O)c1cccs1,+,9,0,-0.94,2,?
CC(=O)Nc1ccc(Nc2nc3ccccc3n3cnnc23)cc1,·,5,·,·,·,·
CCOc1cccc2cc(-c3cn4cc(C)ccc4n3)c(=O)oc12,+,6,0,-1.1,-21,i
CCN1C(=O)/C(=C\c2ccncc2)SC1=Nc1ccc(C)c(C)c1,i,8,1,-3,-18,i
COc1ccc(NC(=O)/C(Cl)=C(/Cl)S(=O)Cc2ccc(Cl)cc2)cn1 (configuration not stated),i,16,1,-5.4*,-1,i
COc1ccc(-c2nc(C)c(C(C)=O)n2O)cc1OC,+,-7,1,0.18,-30,i
Cc1ccc(Cn2c(=N)n(CC(=O)c3ccccc3)c3ccccc32)cc1,+,0,0,2.7,21,i
Cn1cc(Br)c(C(=O)Nc2ncc(Br)s2)n1,+,-12,0,-0.79,-5,i
FC(F)(F)c1cccc(Oc2ccc3c(C(F)(F)F)cc(C(F)(F)F)nc3n2)c1,i,7,3.7*,0.087,0,i
CC1CCN(Cc2c(O)ccc3c(=O)c(-c4nc5ccccc5s4)c(N)oc23)CC1,+,-6,-1,0.57,-46,i
COc1ccccc1C(=O)NNC(=O)c1cccc(Cl)c1,+,0,1,-0.77,-11,i
O=C(CCS(=O)(=O)c1ccc(Br)cc1)N1CCN(c2ccccc2)CC1,+,5,-1,-0.25,4,i
COc1ccc(NC(=O)c2ccccc2NC(=O)CSc2ccc(Cl)cc2)cc1,+,-1,0,-0.56,-2,i
CCN1/C(=C/c2ccc3cccc(C)c3[n+]2CC)Sc2ccccc21,+,-28,0,-2.2,-8,·
CCN1CCN(CCNC(=O)c2ccc(/C=C3\Sc4ccccc4N(Cc4ccccc4F)C3=O)cc2)CC1,+,-12,-1,0.22,-17,i
Cc1cc(C)n2nc(SCC(=O)NC(=O)c3ccccc3Cl)nc2n1,·,-2,·,·,·,·
CC1CCCC(NC(=S)NC(=O)c2ccco2)C1C (configuration not stated),·,0,·,·,·,·
Cc1ccc(Oc2ccc(NS(=O)(=O)c3cccc(C(=O)O)c3)cc2)cc1,·,5,·,·,·,·

# Screening data: PubChem, several laboratories
